The values below come from ChEMBL document CHEMBL1154690, “Identification of novel, selective, and stable inhibitors of class II histone deacetylases. Validation studies of the inhibition of the enzymatic activity of HDAC4 by small molecules as a novel approach for cancer therapy” (J Med Chem, 2009).

The target of data set [1] is T1, Histone deacetylase 1 (Homo sapiens, UniProt Q13547). Kind of data set: Inhibition of HDAC1.
The nature of data set [2]: Inhibition of wild type HDAC4 (653-1084) from Escherichia coli. The essentials:
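Wild-type HDAC4 expressed in bacteria was assayed with an unnatural trifluoroacetyl-lysine substrate to boost its enzymatic efficiency.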

The nature of data set [3]: Inhibition of constitutively active mutant HDAC4 (653-1084) from Escherichia coli. The essentials: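 Bacterially expressed HDAC4 carrying an H-to-Y active-site mutation, giving a constitutively active mutant enzyme, was used in the enzymatic inhibition assay.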
Data set [4] deals with T2, Protein deacetylase HDAC6 (Homo sapiens, UniProt Q9UBN7).
T2 sequence (Q9UBN7 whole entry): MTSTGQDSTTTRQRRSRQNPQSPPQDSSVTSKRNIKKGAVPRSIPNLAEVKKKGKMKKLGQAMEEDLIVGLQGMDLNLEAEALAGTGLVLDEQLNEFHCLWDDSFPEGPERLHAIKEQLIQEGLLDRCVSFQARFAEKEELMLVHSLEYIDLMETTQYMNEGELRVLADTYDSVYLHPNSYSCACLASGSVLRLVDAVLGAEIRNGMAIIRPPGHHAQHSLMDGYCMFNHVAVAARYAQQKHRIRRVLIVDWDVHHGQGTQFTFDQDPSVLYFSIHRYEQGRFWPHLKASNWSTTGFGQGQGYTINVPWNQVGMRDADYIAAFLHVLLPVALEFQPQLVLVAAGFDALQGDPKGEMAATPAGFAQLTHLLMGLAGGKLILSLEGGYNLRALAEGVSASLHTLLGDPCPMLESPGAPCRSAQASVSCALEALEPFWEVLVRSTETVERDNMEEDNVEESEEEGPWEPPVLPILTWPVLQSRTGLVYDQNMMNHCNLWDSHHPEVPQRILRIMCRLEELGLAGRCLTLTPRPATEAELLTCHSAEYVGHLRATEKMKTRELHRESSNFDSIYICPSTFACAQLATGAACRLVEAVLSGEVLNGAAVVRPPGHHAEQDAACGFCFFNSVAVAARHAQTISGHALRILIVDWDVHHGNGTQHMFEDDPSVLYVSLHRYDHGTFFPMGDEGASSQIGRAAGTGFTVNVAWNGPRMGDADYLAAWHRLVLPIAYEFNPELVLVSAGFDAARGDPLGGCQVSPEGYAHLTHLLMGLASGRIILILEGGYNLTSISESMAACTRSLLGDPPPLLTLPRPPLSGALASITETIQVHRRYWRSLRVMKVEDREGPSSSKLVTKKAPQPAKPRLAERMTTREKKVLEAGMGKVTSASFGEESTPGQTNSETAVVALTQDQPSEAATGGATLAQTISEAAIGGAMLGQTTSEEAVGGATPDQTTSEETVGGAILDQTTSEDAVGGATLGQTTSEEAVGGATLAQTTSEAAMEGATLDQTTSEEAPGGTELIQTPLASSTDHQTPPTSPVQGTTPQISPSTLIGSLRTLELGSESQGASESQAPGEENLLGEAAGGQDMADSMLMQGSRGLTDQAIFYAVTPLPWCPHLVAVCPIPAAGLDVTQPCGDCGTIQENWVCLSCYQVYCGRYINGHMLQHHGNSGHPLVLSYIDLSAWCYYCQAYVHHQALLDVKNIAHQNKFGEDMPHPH
In words: Inhibition of HDAC6.

Data set [5] can be described thus: Metabolic stability in S9 fraction of human HACT116 cells assessed as half life by LC-MS/MS analysis. The format is ADME, subcellular. The note with it: S9 fraction of HACT116 (HCT116) cells.
Data set [6] can be described thus: Metabolic stability in human HCT116 cells assessed as half life by LC-MS/MS analysis. In kind it is ADME, cell-based, HCT-116.
A short description of data set [7]: Selectivity ratio of IC50 for Escherichia coli HDAC4 WT (653-1084) to IC50 for HDAC1.
Data set [8] concerns the target T2, Protein deacetylase HDAC6. Kind of data set: Inhibition of HDAC6 in human HCT116 cells assessed as alpha-tubulin hyperacetylation after 24 hrs. In kind it is cell-based, HCT-116. Put shortly:
(§1)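 HCT116 cells were exposed to inhibitor for 72 h in the proliferation assay, or for 24 h for the histone H3 and α-tubulin deacetylation read-outs. Medium was replaced with fresh inhibitor every 12 h throughout. EC50 was taken as the mean of two independent determinations.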

The target of data set [9] is T1, Histone deacetylase 1. Kind of data set: Inhibition of HDAC1 in human HCT116 cells assessed as inhibition of histone-H3 deacetylation after 24 hrs. In kind it is cell-based, HCT-116. Put shortly:
as §1

Another data set has as its system HCT-116. In words: Antiproliferative activity against human HCT116 cells after 72 hrs. In kind it is functional, cell-based. Conditions: HCT-116, 72 h. Put shortly:
as §1

T1 sequence (Q13547 whole entry): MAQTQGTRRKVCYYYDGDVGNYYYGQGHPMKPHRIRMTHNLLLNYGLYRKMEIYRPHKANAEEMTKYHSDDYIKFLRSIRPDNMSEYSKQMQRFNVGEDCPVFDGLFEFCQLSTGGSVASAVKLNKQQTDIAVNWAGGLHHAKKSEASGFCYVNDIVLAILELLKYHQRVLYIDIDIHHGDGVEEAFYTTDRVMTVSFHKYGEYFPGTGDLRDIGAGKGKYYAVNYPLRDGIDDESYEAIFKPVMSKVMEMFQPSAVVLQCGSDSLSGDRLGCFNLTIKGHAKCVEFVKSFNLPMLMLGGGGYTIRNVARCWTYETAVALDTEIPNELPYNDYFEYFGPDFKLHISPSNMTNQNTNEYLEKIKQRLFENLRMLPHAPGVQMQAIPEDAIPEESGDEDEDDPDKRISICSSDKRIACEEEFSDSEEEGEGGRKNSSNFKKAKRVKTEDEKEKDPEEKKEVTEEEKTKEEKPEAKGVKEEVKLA

Regarding `COc1ccccc1-c1ccc(C(=O)C(F)(F)F)s1`, the IC50 against Histone deacetylase 1 [1] is above 10 µM; in [2] it was above 10000 nM; in data set [3], 3500 nM; in data set [4], 6300 nM.

`O=C(O)c1ccc(-c2ccc(C(=O)C(F)(F)F)s2)cc1`: the half-maximal inhibitory concentration (IC50) against Histone deacetylase 1 [1] is 2.5 µM; in data set [2] it was 74 nM; in data set [3], 60 nM; in [4] it was 27 nM.

As to `N#Cc1ccc(-c2ccc(C(=O)C(F)(F)F)s2)cc1`, the half-maximal inhibitory concentration (IC50) at Histone deacetylase 1 [1] stood at 2.7 µM; in [2] it was 160 nM; in [3] it was 14 nM; in data set [4], 41 nM. Further, the half-life in data set [5] is above 120 min; in [6] it was 480 min.

With `O=C(c1cnc(-c2ccccc2)s1)C(F)(F)F`, the 50% inhibitory concentration (IC50) against Histone deacetylase 1 [1] turned out to be 3.7 µM; in [2], 130 nM; in data set [3] it was 190 nM; in [4], 210 nM. Also, the Ratio IC50 in data set [7] worked out at 25. The half-life in data set [5] was determined as 15 min.

In the case of `COc1ccc(-c2ccc(C(=O)C(F)(F)F)s2)cc1`, the 50% inhibitory concentration (IC50) on Histone deacetylase 1 [1] was above 1 µM; in data set [2], 110 nM; in data set [3], above 1000 nM; in data set [4], above 1000 nM.

As for `O=C(c1ccc(-c2nc(CS(=O)(=O)c3cccs3)no2)s1)C(F)(F)F`, the concentration for half-maximal inhibition (IC50) in [2] turned out to be 35 nM; in [3], 1000 nM. Besides, the half-life in [5] was 52 min; in data set [6], 360 min.

For the molecule `O=C(c1ccc(-c2ccc3nccnc3c2)s1)C(F)(F)F`, the IC50 on Histone deacetylase 1 [1] was found to be 0.91 µM; in data set [2], 160 nM; in [3] it was 54 nM; in data set [4] it was 15 nM. Besides, the half-life in data set [5] was 10 min.

With `O=C(O)c1cccc(-c2ccc(C(=O)C(F)(F)F)s2)c1`, the IC50 worked out at 12.8 µM against Histone deacetylase 1 [1], 310 nM in [2], 96 nM in data set [3] and 70 nM in [4]. In addition, the half-life in data set [6] was 660 min. In addition, the values for the concentration giving a half-maximal response (EC50) (in data set [8]; at Histone deacetylase 1 [9]; in the data set with HCT-116) were 1000 nM, above 50 µM and above 50 µM, respectively.

Turning to `O=C(c1ccc(-c2ccccn2)s1)C(F)(F)F`, the IC50 against Histone deacetylase 1 [1] is above 1 µM; in data set [2], 540 nM; in data set [3], above 1000 nM; in [4], above 1000 nM.

Turning to `O=C(c1cc(-c2ccccc2)cs1)C(F)(F)F`, the half-inhibitory concentration (IC50) against Histone deacetylase 1 [1] was above 10 µM; in [2], 3200 nM; in data set [3], above 10000 nM; in data set [4], 1900 nM.

In the case of `CS(=O)(=O)Cc1noc(-c2ccc(C(=O)C(F)(F)F)s2)n1`, the concentration for half-maximal inhibition (IC50) amounted to 2.7 µM against Histone deacetylase 1 [1], 24 nM in data set [2], 780 nM in [3] and 230 nM in data set [4]. Also, the Ratio IC50 in data set [7] was above 100. For the same molecule, the half-life in data set [5] was above 120 min. For the same molecule, the concentration for a half-maximal effect (EC50) came out at 640 nM in [8], 9 µM on Histone deacetylase 1 [9] and 12.8 µM with HCT-116.

In the case of `O=C(c1ccc(-c2ccc3c(c2)OCCO3)s1)C(F)(F)F`, the 50% inhibitory concentration (IC50) against Histone deacetylase 1 [1] is above 10 µM; in data set [2], above 10000 nM; in [3], 1400 nM; in data set [4], 37 nM.

With `O=C(c1ccc(-c2ccc3[nH]ccc3c2)s1)C(F)(F)F`, the 50% inhibitory concentration (IC50) on Histone deacetylase 1 [1] was above 10 µM; in [2] it was above 10000 nM; in [3], 6200 nM; in data set [4], above 5000 nM.

For the molecule `COc1cccc(-c2ccc(C(=O)C(F)(F)F)s2)c1`, the 50% inhibitory concentration (IC50) against Histone deacetylase 1 [1] was above 10 µM; in data set [2], 3800 nM; in data set [3], above 5000 nM; in data set [4] it was 3100 nM.

Regarding `O=C(c1ccc(-c2nc(CS(=O)(=O)Cc3ccc(F)cc3)no2)s1)C(F)(F)F`, the IC50 is 60 nM in data set [2] and 680 nM in [3]. In addition, in [5], the half-life was above 120 min.

`CN(Cc1ccc2nccnc2c1)C(=O)c1ccc(C(=O)C(F)(F)F)s1`: the IC50 turned out to be 98 nM in [2] and 87 nM in data set [3]. In [5], the half-life amounted to 15 min.

With `O=C(c1ccc(-c2ccccc2)s1)C(F)(F)F`, the 50% inhibitory concentration (IC50) was above 20 µM at Histone deacetylase 1 [1], 2800 nM in [2], 2800 nM in data set [3] and 170 nM in data set [4].

Turning to `CC(=O)c1ccc(-c2ccc(C(=O)C(F)(F)F)s2)cc1`, the half-inhibitory concentration (IC50) at Histone deacetylase 1 [1] was above 10 µM; in [2], 72 nM; in data set [3] it was 12 nM; in [4], 29 nM. The half-life in data set [5] is above 120 min.

Turning to `CCCS(=O)(=O)Cc1noc(-c2ccc(C(=O)C(F)(F)F)s2)n1`, the IC50 in data set [2] was 30 nM; in [3], 520 nM.

For orientation: IC50 means the midpoint of a concentration-inhibition curve. A high value points to lower potency. For orientation: half-life means the time needed for the level to fall by half in the phase considered. One may read the EC50 as the concentration at which the effect is half-maximal.
